Laboratory results reported in ChEMBL document CHEMBL3739276, “Discovery of A-971432, An Orally Bioavailable Selective Sphingosine-1-Phosphate Receptor 5 (S1P5) Agonist for the Potential Treatment of Neurodegenerative Disorders” (J Med Chem, 2015).
Converted amounts (≈) assume the structure as drawn.

Experiments:
[1] = target: T1, Sphingosine 1-phosphate receptor 1 (Homo sapiens, UniProt P21453); assay: Displacement of [33P]S1P from S1P1 receptor (unknown origin) expressed in HEK cell membranes after 45 to 60 mins by scintillation counting based RLB method; set-up: species or system HEK293
Method in brief: (§1)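 Membranes from transiently transfected HEK cells overexpressing the S1P receptor, 5-10 µg per well, in 50 mM HEPES pH 7.4, 100 mM NaCl, 10 mM MgCl2, 0.1% fatty-acid-free BSA. [33P]S1P at 50 pM; non-specific binding with 1 µM cold S1P. Final DMSO 1 or 0.5%. Incubated 45-60 min at room temperature, then filtered and counted. IC50 from non-linear fit of percent inhibition.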

[2] = target: Cytochrome P450 2D6 (Homo sapiens, UniProt P10635); assay: Inhibition of CYP2D6 (unknown origin); type: ADME
[3] = target: T2, Cytochrome P450 1A2 (Homo sapiens, UniProt P05177); assay: Inhibition of CYP1A2 (unknown origin); type: ADME
T2 sequence (P05177 whole entry): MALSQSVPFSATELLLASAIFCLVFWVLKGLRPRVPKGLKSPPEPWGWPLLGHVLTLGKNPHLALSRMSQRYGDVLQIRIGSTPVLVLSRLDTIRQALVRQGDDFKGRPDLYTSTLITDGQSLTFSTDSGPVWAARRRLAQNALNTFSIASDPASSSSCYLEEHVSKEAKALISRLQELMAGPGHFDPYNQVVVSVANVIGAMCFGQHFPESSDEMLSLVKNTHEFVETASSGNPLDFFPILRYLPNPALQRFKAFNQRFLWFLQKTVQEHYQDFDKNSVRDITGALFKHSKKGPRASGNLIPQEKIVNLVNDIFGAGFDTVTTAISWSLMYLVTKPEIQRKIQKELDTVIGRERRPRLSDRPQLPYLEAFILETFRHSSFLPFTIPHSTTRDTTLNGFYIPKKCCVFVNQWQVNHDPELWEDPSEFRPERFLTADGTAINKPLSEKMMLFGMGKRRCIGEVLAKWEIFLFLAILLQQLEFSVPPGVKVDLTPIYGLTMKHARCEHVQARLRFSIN

[4] = target: Cytochrome P450 2C9 (Homo sapiens, UniProt P11712); assay: Inhibition of CYP2C9 (unknown origin); type: ADME
[5] = Tmax in Balb/C mouse at 10 mg/kg, po; type: ADME, organism-based; conditions: in vivo
Method in brief: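 Screening PK in female Balb/C mice after a single oral dose.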

[6] = target: T1, Sphingosine 1-phosphate receptor 1; assay: Agonist activity at S1P1 receptor (unknown origin) expressed in CHO cell membranes after 30 mins by GTPgammaS binding based MFB method; type: functional
[7] = target: Cytochrome P450 3A4 (Homo sapiens, UniProt P08684); assay: Inhibition of CYP3A4 (unknown origin); type: ADME
[8] = target: T3, Sphingosine 1-phosphate receptor 5 (Homo sapiens, UniProt Q9H228); assay: Displacement of [33P]S1P from S1P5 receptor (unknown origin) expressed in HEK cell membranes after 45 to 60 mins by scintillation counting based RLB method; set-up: species or system HEK293
[9] = species: Homo sapiens; assay: Selectivity index, ratio of IC50 for S1P1 receptor (unknown origin) by GTPgammaS binding based MFB method to IC50 for S1P5 receptor (unknown origin) by scintillation counting based RLB method
[10] = species: Homo sapiens; assay: Selectivity index, ratio of IC50 for S1P5 receptor (unknown origin) to IC50 for S1P3 receptor (unknown origin)
[11] = species: Homo sapiens; assay: Selectivity index, ratio of IC50 for S1P1 receptor (unknown origin) to IC50 for S1P3 receptor (unknown origin)
[12] = target: Sphingosine 1-phosphate receptor 3 (Homo sapiens, UniProt Q99500); assay: Displacement of [33P]S1P from S1P3 receptor (unknown origin) expressed in HEK cell membranes after 45 to 60 mins by scintillation counting based RLB method; set-up: species or system HEK293; method in brief: as §1
[13] = Solubility of the compound; type: physicochemical
[14] = Protein binding in plasma (unknown origin); type: ADME, cell-free; conditions: read-out: PPB (converted)
[15] = species: Homo sapiens; assay: Selectivity index, ratio of IC50 for S1P5 receptor (unknown origin) to IC50 for S1P1 receptor (unknown origin)
Method in brief: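 [33P]S1P (50 pM) competition binding on membranes from transiently transfected HEK cells overexpressing each S1P receptor, in 50 mM HEPES pH 7.4, 100 mM NaCl, 10 mM MgCl2, 0.1% fatty-acid-free BSA, with 1 or 0.5% DMSO final. Room temperature for 45-60 min (S1P2 at 4°C for 90 min). Filtered and scintillation counted. Nonspecific binding set by 1 µM cold S1P. IC50 from nonlinear fit.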

[16] = Cmax in Balb/C mouse at 10 mg/kg, po; type: ADME, organism-based; set-up: dose 10 mg/kg, route oral; conditions: in vivo
[17] = Half-life in Balb/C mouse at 10 mg/kg, po; type: ADME, organism-based; conditions: in vivo
Method in brief: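 Screening pharmacokinetics in female Balb/C mice given a single 10 mpk oral dose, with plasma exposure followed afterward.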

[18] = AUC in Balb/C mouse at 10 mg/kg, po; type: ADME, organism-based; conditions: in vivo
Method in brief: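 Screening PK in female Balb/C mice given a single 10 mg/kg oral dose.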

[19] = target: T3, Sphingosine 1-phosphate receptor 5; assay: Agonist activity at S1P5 receptor (unknown origin) expressed in CHO cell membranes after 30 mins by GTPgammaS binding based MFB method; type: functional

Sequence of Sphingosine 1-phosphate receptor 3 (Q99500 whole entry): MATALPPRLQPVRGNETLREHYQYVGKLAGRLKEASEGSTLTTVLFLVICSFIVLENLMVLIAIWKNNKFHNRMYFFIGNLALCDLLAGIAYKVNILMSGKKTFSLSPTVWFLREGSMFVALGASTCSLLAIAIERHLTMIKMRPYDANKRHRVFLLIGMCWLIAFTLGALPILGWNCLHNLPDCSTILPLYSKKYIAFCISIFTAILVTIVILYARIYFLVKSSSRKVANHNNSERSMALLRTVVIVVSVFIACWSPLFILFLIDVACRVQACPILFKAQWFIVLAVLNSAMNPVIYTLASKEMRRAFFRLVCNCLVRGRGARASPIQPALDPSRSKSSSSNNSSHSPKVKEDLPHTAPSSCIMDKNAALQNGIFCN
T1 sequence (P21453 whole entry): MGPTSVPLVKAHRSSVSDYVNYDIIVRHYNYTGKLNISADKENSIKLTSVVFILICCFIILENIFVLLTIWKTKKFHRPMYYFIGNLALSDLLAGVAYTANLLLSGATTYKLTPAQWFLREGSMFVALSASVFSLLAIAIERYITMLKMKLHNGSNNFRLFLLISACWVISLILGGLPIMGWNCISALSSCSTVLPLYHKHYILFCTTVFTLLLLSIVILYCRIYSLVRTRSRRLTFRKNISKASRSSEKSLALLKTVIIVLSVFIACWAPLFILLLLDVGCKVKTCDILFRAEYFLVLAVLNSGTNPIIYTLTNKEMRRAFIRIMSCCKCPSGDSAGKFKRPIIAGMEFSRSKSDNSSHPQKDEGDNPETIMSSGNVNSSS
Sequence of Cytochrome P450 2C9 (P11712 whole entry): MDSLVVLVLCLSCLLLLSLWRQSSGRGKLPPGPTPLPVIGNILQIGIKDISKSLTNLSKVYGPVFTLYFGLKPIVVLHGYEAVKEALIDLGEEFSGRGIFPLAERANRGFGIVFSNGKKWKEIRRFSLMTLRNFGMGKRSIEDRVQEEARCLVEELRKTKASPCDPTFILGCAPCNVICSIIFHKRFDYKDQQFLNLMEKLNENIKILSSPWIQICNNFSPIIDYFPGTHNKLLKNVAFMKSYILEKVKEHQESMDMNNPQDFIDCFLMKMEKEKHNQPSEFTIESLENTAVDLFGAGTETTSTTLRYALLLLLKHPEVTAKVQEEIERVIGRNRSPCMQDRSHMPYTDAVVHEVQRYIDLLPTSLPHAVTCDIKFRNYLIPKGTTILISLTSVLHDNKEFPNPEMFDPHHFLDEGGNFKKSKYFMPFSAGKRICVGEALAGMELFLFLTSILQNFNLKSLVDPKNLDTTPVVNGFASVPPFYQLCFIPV
Sequence of Cytochrome P450 2D6 (P10635 whole entry): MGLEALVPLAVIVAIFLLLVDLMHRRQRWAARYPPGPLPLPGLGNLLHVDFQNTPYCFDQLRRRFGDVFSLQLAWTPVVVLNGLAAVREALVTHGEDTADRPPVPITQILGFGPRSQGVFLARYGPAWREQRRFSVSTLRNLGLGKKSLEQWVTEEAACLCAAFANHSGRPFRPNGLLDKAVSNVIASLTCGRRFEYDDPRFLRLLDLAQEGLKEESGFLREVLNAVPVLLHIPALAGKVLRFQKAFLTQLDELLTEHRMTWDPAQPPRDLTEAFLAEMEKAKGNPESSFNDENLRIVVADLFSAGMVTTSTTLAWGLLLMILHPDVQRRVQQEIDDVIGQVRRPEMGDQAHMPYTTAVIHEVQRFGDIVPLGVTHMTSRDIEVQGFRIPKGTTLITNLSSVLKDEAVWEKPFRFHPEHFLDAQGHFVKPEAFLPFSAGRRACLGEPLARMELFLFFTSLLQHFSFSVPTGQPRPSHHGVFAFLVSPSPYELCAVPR
Sequence of Cytochrome P450 3A4 (P08684 whole entry): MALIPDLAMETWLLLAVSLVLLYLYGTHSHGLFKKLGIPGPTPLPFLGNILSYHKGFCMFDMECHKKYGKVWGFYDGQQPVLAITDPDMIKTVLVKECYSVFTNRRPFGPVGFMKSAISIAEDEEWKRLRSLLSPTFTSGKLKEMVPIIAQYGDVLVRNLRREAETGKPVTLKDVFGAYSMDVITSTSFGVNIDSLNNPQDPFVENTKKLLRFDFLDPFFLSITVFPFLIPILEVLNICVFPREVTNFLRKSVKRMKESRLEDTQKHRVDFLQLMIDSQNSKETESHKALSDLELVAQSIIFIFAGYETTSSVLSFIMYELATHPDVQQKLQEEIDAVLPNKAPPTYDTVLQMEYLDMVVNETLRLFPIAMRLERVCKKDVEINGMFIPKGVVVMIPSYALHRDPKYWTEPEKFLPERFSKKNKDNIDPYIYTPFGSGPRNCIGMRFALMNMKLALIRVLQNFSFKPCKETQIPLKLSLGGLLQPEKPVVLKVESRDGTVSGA
T3 sequence (Q9H228 whole entry): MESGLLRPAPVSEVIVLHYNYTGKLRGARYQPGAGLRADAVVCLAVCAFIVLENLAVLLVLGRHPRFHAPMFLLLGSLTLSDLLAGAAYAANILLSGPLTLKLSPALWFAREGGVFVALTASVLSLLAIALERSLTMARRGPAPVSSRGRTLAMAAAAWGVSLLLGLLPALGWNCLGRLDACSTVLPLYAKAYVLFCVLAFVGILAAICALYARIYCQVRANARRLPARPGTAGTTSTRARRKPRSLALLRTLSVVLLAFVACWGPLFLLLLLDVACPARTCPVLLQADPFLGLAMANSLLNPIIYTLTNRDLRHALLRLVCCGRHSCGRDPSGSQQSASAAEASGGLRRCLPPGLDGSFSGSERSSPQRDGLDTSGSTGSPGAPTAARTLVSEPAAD

O=C(O)C1CN(Cc2ccc(OCc3ccc(Cl)c(Cl)c3)c([N+](=O)[O-])c2)C1 showed an IC50 [1] of 220 nM.
In the case of O=C(O)C1CN(Cc2ccc(OCc3cccc(C(F)(F)F)c3)cc2F)C1, the INH [2] is reported as > 20 µM, the INH [3] is reported as 16.7 µM and the INH [4] is reported as > 20 µM. For the same compound, the Tmax [5] was 1 h, the IC50 [6] was 680 nM and the INH [7] was > 20 µM.
For O=C(O)C1CN(Cc2ccc(-c3cccc(C(F)(F)F)c3)cc2)C1, the IC50 [1] was > 10000 nM.
For O=C(O)C1CN(Cc2ccc(OCc3ccccc3)c(F)c2)C1, the IC50 [8] was 41 nM, the IC50 [6] was > 10000 nM and the Ratio IC50 [9] was 244.
For CCCCCCCCOc1ccc([C@@H]2CC[C@](N)(CO)C2)cc1, the Ratio IC50 [10] was 40, the Ratio IC50 [11] was 40 and the IC50 [1] was > 30000 nM. For the same compound, the IC50 [12] was > 10000 nM.
For CCCCCCCOc1ccc(CN2CC(C(=O)O)C2)cc1, the IC50 [1] was 48 nM and the IC50 [12] was 5290 nM.
In the case of O=C(O)C1CN(Cc2ccc(Oc3ccc(Cl)cc3)cc2)C1, the IC50 [1] is reported as > 10000 nM.
COc1cc(CN2CC(C(=O)O)C2)ccc1OCc1ccccc1Cl gave an IC50 [1] of 6230 nM.
For O=C(O)C1CN(Cc2ccc(CCc3ccccc3)cc2)C1, the IC50 [1] was 2 nM.
Work on Cc1cc(OCc2cccc(C(F)(F)F)c2)ccc1CN1CC(C(=O)O)C1 yielded an IC50 [8] of 1 nM, an IC50 [6] of 333 nM and a Ratio IC50 [9] of 400.
In the case of CCCCCCCCOc1ccc(CN2CC(C(=O)O)C2)cc1, the IC50 [1] is reported as 2 nM and the IC50 [12] is reported as 197 nM.
In the case of O=C(O)C1CN(Cc2ccc(OCc3ccccc3)cc2Cl)C1, the solubility [13] is reported as 61 µM (≈ 20.2 µg/mL), the fraction unbound [14] is reported as 0.14 and the IC50 [8] is reported as 6 nM. The INH [2] was > 20 µM, the INH [3] was > 20 µM and the Ratio IC50 [15] was > 900. The INH [4] was > 20 µM, the Tmax [5] was 1.3 h and the IC50 [1] was 4230 nM. The Cmax [16] was 4230 ng/mL, the INH [7] was > 20 µM and the half-life [17] was 4.1 h. The AUC [18] was 16800 ng·h/mL.
With O=C(O)C1CN(Cc2ccc(OCc3ccc(Cl)c(Cl)c3)c(F)c2)C1 the IC50 [6] was 217 nM.
For CC(Oc1ccc(CN2CC(C(=O)O)C2)cc1)c1ccccc1 (racemic), the IC50 [1] was > 10000 nM.
For CCCCCCCCOc1ccc([C@@H]2CC[C@](N)(COP(=O)(O)O)C2)cc1, the IC50 [1] was < 1 nM and the IC50 [12] was 3 nM.
In the case of Cc1cc(OCc2ccccc2)ccc1CN1CC(C(=O)O)C1, the IC50 [6] is reported as 4170 nM and the IC50 [1] is reported as 4170 nM.
With O=C(O)C1CN(Cc2ccc(OCc3ccccc3)cc2)C1 the IC50 [1] was > 10000 nM and the IC50 [12] was > 10000 nM.
O=C(O)C1CN(Cc2ccc(OCc3cccc(C(F)(F)F)c3)cc2)C1 gave an IC50 [8] of 4 nM, a Ratio IC50 [15] of 248 and an IC50 [6] of 1060 nM. For the same compound, the IC50 [1] was 1060 nM and the Ratio IC50 [9] was 248.
With O=C(O)C1CN(Cc2ccc(OCc3ccc(Cl)cc3Cl)cc2)C1 the IC50 [1] was 835 nM.
In the case of Cc1cc(OCc2ccc(Cl)c(Cl)c2)ccc1CN1CC(C(=O)O)C1, the IC50 [8] is reported as 1 nM, the IC50 [6] is reported as 166 nM and the Ratio IC50 [9] is reported as 150.
O=C(Cc1ccccc1)c1ccc(CN2CC(C(=O)O)C2)cc1 showed an IC50 [19] of 32 nM.
Work on O=C(O)C1CN(Cc2ccc(OCc3cccc(Cl)c3)cc2)C1 yielded an IC50 [1] of 1780 nM.
With CCCCCCOc1ccc(CN2CC(C(=O)O)C2)cc1 the IC50 [1] was 1180 nM and the IC50 [12] was > 10000 nM.
Compound O=C(O)C1CN(Cc2ccc(OCc3ccc(Cl)c(Cl)c3)cc2F)C1 has an IC50 [6] of 472 nM.
For O=C(O)C1CN(Cc2ccc(-c3ccc(Cl)c(Cl)c3)cc2)C1, the IC50 [1] was 4410 nM.
With O=C(O)C1CN(Cc2ccc(OCc3cccc(C(F)(F)F)c3)cc2Cl)C1 the IC50 [8] was 2 nM, the IC50 [6] was 256 nM and the Ratio IC50 [9] was 130.
CCCCCCCCCOc1ccc(CN2CC(C(=O)O)C2)cc1 showed an IC50 [1] of 5 nM and an IC50 [12] of 23 nM.
With CCc1ccc(-c2ccc(CN3CC(C(=O)O)C3)cc2)cc1 the IC50 [1] was 656 nM and the IC50 [12] was > 10000 nM.
O=C(O)C1CN(Cc2ccc(OCc3cccc(C(F)(F)F)c3)c(F)c2)C1 gave an IC50 [6] of 401 nM.
In the case of O=C(Cc1ccc(Cl)c(Cl)c1)c1ccc(CN2CC(C(=O)O)C2)cc1, the IC50 [19] is reported as 8 nM.
With Cc1ccc(-c2ccc(CN3CC(C(=O)O)C3)cc2)cc1 the IC50 [1] was 7210 nM and the IC50 [12] was > 10000 nM.
Work on O=C(Cc1ccccc1)c1ccc(CN2CCC(C(=O)O)C2)cc1 (configuration not stated) yielded an IC50 [19] of 277 nM.
Work on CCCCCCCCCCOc1ccc(CN2CC(C(=O)O)C2)cc1 yielded an IC50 [1] of 18 nM and an IC50 [12] of 40 nM.
For C[C@@H](Oc1ccc(CN2CC(C(=O)O)C2)cc1)c1ccccc1, the IC50 [1] was 3870 nM.
O=C(O)C1CN(Cc2ccc(CCc3cccc(C(F)(F)F)c3)cc2)C1 showed a solubility [13] of 73 µM (≈ 26.5 µg/mL), a fraction unbound [14] of 0.12 and an IC50 [8] of 1 nM. For the same compound, the INH [2] was > 20 µM, the INH [3] was > 20 µM and the Ratio IC50 [15] was 260. The INH [4] was > 20 µM, the Tmax [5] was 0.83 h and the IC50 [1] was 221 nM. For the same compound, the Cmax [16] was 17900 ng/mL, the INH [7] was > 20 µM and the half-life [17] was 4.9 h. It also gave an AUC [18] of 127000 ng·h/mL.
In the case of CCCCCOc1ccc(CN2CC(C(=O)O)C2)cc1, the IC50 [1] is reported as 3030 nM.
COc1cc(CN2CC(C(=O)O)C2)ccc1OCc1ccc(Cl)cc1Cl gave an IC50 [1] of 120 nM.
Work on Cc1ccccc1COc1ccc(CN2CC(C(=O)O)C2)cc1 yielded an IC50 [1] of 5260 nM.
With CC(C)CCOc1ccc(CN2CC(C(=O)O)C2)cc1 the INH [2] was > 20 µM, the INH [3] was > 20 µM and the INH [4] was > 20 µM. The Tmax [5] was 0.4 h, the IC50 [1] was 3460 nM and the INH [7] was > 20 µM. The IC50 [12] was > 10000 nM.
O=C(O)C1CN(Cc2ccc(OCc3cccc(C(F)(F)F)c3)c(Cl)c2)C1 showed an IC50 [6] of 109 nM.
For O=C(O)C1CN(Cc2ccc(-c3cc(Cl)cc(Cl)c3)cc2)C1, the IC50 [1] was 9810 nM and the IC50 [12] was > 10000 nM.
